According to ChEMBL document CHEMBL4616704, “Discovery of an Atropisomeric PI3Kβ Selective Inhibitor through Optimization of the Hinge Binding Motif” (ACS Med Chem Lett, 2020):

Tests used:
[1] = target: Phosphatidylinositol 4,5-bisphosphate 3-kinase catalytic subunit gamma isoform (Homo sapiens, UniProt P48736); assay: Inhibition of human full length p110gamma using PIP2 as substrate after 30 mins in presence of ATP at 2xKm concentration by TR-FRET assay
[2] = target: Cytochrome P450 3A4 (Homo sapiens, UniProt P08684); assay: Inhibition of human CYP3A4; format: ADME
[3] = Clearance in human hepatocytes at 1 uM measured up to 250 mins by UHPLC-HRMS analysis; format: ADME, cell-based, Hepatocyte
[4] = Apparent permeability across apical to basolateral side in human Caco2 cells at 10 uM after 1 to 2 hrs by LC/MS/MS analysis; format: ADME, cell-based; conditions: Caco-2
[5] = Apparent permeability across basolateral to apical side in human Caco2 cells at 10 uM after 1 to 2 hrs by LC/MS/MS analysis; format: ADME, cell-based; conditions: Caco-2
[6] = target: T1, Phosphatidylinositol 4,5-bisphosphate 3-kinase catalytic subunit beta isoform (Homo sapiens, UniProt P42338); assay: Inhibition of PI3Kbeta in PTEN-deficient human PC3 cells assessed as reduction in AKT phosphorylation at Ser473 residue after 2 hrs by mesoscale assay; format: cell-based, PC-3
Outline: (§1)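 Cellular readout: pAKT1 Ser473 normalized to total AKT1, expressed as units pAKT1 Ser473 per nanogram total AKT1; cells treated under serum-free conditions.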

[7] = target: T1, Phosphatidylinositol 4,5-bisphosphate 3-kinase catalytic subunit beta isoform; assay: Inhibition of PI3Kbeta in PTEN-deficient human MDA-MB-415 cells assessed as reduction in AKT phosphorylation at Ser473 residue after 2 hrs by mesoscale assay; format: cell-based; outline: as §1
[8] = target: T1, Phosphatidylinositol 4,5-bisphosphate 3-kinase catalytic subunit beta isoform; assay: Inhibition of PI3Kbeta in PTEN-deficient human ZR-75-1 cells assessed as reduction in AKT phosphorylation at Ser473 residue after 2 hrs by mesoscale assay; format: cell-based; outline: as §1
[9] = Clearance in Sprague-Dawley rat at 1 mg/kg administered as iv infusion for 30 mins and measured after 24 hrs by ESI-LC/MS/MS analysis; format: ADME, organism-based; conditions: in vivo
[10] = Terminal half life in Sprague-Dawley rat at 1 mg/kg administered as iv infusion for 30 mins and measured after 24 hrs by ESI-LC/MS/MS analysis; format: ADME, organism-based; conditions: in vivo, read-out: beta t1/2 (converted)
[11] = MRT in Sprague-Dawley rat at 1 mg/kg administered as iv infusion for 30 mins and measured after 24 hrs by ESI-LC/MS/MS analysis; format: ADME, organism-based; conditions: in vivo
[12] = Oral bioavailability in Sprague-Dawley rat at 5 mg/kg dosed via gavage after 24 hrs by ESI-LC/MS/MS analysis; format: ADME, organism-based; conditions: in vivo
[13] = Protein binding in Beagle dog plasma at 1 mg/kg administered as iv infusion for 30 mins and measured after 24 hrs by ESI-LC/MS/MS analysis; format: ADME, organism-based, Canis lupus familiaris; conditions: read-out: PPB (converted)
[14] = Clearance in Beagle dog at 1 mg/kg administered as iv infusion for 30 mins and measured after 24 hrs by ESI-LC/MS/MS analysis; format: ADME, organism-based, Canis lupus familiaris; conditions: in vivo
[15] = Volume of distribution at steady state in Beagle dog at 1 mg/kg administered as iv infusion for 30 mins and measured after 24 hrs by ESI-LC/MS/MS analysis; format: ADME, organism-based, Canis lupus familiaris; conditions: in vivo, read-out: Vdss
[16] = Terminal half life in Beagle dog at 1 mg/kg administered as iv infusion for 30 mins and measured after 24 hrs by ESI-LC/MS/MS analysis; format: ADME, organism-based, Canis lupus familiaris; conditions: in vivo, read-out: beta t1/2 (converted)
[17] = Oral bioavailability in Beagle dog at 5 mg/kg dosed via gavage after 24 hrs by ESI-LC/MS/MS analysis; format: ADME, organism-based, Canis lupus familiaris; conditions: in vivo
[18] = Protein binding in cynomolgus monkey plasma at 1 mg/kg administered as iv infusion for 30 mins and measured after 24 hrs by ESI-LC/MS/MS analysis; format: ADME, organism-based, Macaca fascicularis; conditions: read-out: PPB (converted)
[19] = Volume of distribution at steady state in cynomolgus monkey at 1 mg/kg administered as iv infusion for 30 mins and measured after 24 hrs by ESI-LC/MS/MS analysis; format: ADME, organism-based, Macaca fascicularis; conditions: in vivo, read-out: Vdss
[20] = MRT in cynomolgus monkey at 1 mg/kg administered as iv infusion for 30 mins and measured after 24 hrs by ESI-LC/MS/MS analysis; format: ADME, organism-based, Macaca fascicularis; conditions: in vivo
[21] = Oral bioavailability in cynomolgus monkey at 5 mg/kg dosed via gavage after 24 hrs by ESI-LC/MS/MS analysis; format: ADME, organism-based, Macaca fascicularis; conditions: in vivo
[22] = Protein binding in rhesus monkey plasma at 1 mg/kg administered as iv infusion for 30 mins and measured after 24 hrs by ESI-LC/MS/MS analysis; format: ADME, organism-based, Macaca mulatta; conditions: read-out: PPB (converted)
[23] = Clearance in rhesus monkey at 1 mg/kg administered as iv infusion for 30 mins and measured after 24 hrs by ESI-LC/MS/MS analysis; format: ADME, organism-based, Macaca mulatta; conditions: in vivo
[24] = Volume of distribution at steady state in rhesus monkey at 1 mg/kg administered as iv infusion for 30 mins and measured after 24 hrs by ESI-LC/MS/MS analysis; format: ADME, organism-based, Macaca mulatta; conditions: in vivo, read-out: Vdss
[25] = Terminal half life in rhesus monkey at 1 mg/kg administered as iv infusion for 30 mins and measured after 24 hrs by ESI-LC/MS/MS analysis; format: ADME, organism-based, Macaca mulatta; conditions: in vivo, read-out: beta t1/2 (converted)
[26] = Ocular toxicity in Beagle dog assessed as irreversible damage by measuring dilated pupils at 10 to 40 mg/kg/day administered for 7 days and measured from day 4 to day 7; format: organism-based, Canis lupus familiaris; conditions: in vivo, 168 h
[27] = Ocular toxicity in Beagle dog assessed as irreversible damage by measuring red conjuctiva at 10 to 40 mg/kg/day administered for 7 days and measured from day 4 to day 7; format: organism-based, Canis lupus familiaris; conditions: in vivo, 168 h
[28] = Ocular toxicity in Beagle dog assessed as irreversible damage by measuring retinal degeneration at 10 to 100 mg/kg/day administered for 7 days by microscopic analysis; format: organism-based, Canis lupus familiaris; conditions: in vivo, 168 h
[29] = Ocular toxicity in Beagle dog assessed as irreversible damage by measuring choroidal inflammation at 10 to 100 mg/kg/day administered for 7 days measured on day 6 by ERG and OCT analysis; format: organism-based, Canis lupus familiaris; conditions: in vivo, 168 h
[30] = Ocular toxicity in Beagle dog assessed as irreversible damage by measuring retinal necrosis at 10 to 100 mg/kg/day administered for 7 days by microscopic analysis; format: organism-based, Canis lupus familiaris; conditions: in vivo, 168 h
[31] = Ocular toxicity in Beagle dog assessed as irreversible damage by measuring retinal detachment at 10 to 100 mg/kg/day administered for 7 days by microscopic analysis; format: organism-based, Canis lupus familiaris; conditions: in vivo, 168 h
[32] = Ocular toxicity in Beagle dog assessed as irreversible damage by measuring decrease in electroretinography response at 10 to 100 mg/kg/day administered for 7 days measured on day 6 by ERG and OCT analysis; format: organism-based, Canis lupus familiaris; conditions: in vivo, 168 h
[33] = target: CYP450 (Homo sapiens, UniProt P04798+P05177+P05181+P08684+P10632+P10635+P11509+P11712+P13584+P20813+P20815+P20853+P24462+P24903+P33260+P33261+P51589+P78329+P98187+Q02928+Q08477+Q16678+Q16696+Q5TCH4+Q6VVX0+Q7Z449+Q8TAV3+Q96SQ9+Q9HB55); assay: Inhibition of human CYP450; format: ADME, protein assay
Outline: (§2)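 Binding-assay format used to measure inhibition of major human CYP450 enzymes and hERG.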

[34] = target: Voltage-gated inwardly rectifying potassium channel KCNH2 (Homo sapiens, UniProt Q12809); assay: Inhibition of human ERG; outline: as §2
[35] = Genotoxicity in Salmonella typhimurium by Ames test; format: toxicity; conditions: salmonella enterica subsp. enterica serovar typhimurium

T1 sequence (P42338 whole entry, canonical isoform): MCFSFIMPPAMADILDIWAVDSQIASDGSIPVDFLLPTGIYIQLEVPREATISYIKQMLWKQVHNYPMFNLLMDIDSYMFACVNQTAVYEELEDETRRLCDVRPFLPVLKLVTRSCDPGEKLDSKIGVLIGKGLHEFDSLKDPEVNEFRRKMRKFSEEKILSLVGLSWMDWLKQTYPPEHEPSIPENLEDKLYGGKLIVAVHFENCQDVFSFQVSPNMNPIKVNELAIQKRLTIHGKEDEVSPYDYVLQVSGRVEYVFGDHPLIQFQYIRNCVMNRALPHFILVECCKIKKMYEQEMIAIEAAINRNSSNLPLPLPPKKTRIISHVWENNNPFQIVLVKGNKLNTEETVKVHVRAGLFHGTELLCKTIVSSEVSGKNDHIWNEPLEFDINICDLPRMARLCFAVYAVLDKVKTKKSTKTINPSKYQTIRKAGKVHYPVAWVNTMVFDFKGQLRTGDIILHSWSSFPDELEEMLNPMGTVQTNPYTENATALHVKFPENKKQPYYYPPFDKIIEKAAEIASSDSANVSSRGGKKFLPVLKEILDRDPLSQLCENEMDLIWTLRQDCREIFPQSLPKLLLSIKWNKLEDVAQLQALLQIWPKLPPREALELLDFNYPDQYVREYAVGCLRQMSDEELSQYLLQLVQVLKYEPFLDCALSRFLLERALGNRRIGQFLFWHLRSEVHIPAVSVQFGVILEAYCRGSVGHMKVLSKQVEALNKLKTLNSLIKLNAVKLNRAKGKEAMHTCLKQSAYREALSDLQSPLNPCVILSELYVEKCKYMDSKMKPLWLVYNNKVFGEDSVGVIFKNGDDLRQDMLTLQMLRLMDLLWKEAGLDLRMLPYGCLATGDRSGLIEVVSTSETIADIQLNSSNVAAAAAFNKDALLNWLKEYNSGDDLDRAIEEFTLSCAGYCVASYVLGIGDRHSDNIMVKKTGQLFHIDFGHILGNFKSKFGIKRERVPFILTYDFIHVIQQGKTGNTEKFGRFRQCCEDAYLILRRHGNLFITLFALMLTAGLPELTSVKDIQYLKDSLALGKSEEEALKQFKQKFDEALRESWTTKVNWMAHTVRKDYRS
Phosphatidylinositol 4,5-bisphosphate 3-kinase catalytic subunit gamma isoform, sequence (P48736 whole entry, canonical isoform): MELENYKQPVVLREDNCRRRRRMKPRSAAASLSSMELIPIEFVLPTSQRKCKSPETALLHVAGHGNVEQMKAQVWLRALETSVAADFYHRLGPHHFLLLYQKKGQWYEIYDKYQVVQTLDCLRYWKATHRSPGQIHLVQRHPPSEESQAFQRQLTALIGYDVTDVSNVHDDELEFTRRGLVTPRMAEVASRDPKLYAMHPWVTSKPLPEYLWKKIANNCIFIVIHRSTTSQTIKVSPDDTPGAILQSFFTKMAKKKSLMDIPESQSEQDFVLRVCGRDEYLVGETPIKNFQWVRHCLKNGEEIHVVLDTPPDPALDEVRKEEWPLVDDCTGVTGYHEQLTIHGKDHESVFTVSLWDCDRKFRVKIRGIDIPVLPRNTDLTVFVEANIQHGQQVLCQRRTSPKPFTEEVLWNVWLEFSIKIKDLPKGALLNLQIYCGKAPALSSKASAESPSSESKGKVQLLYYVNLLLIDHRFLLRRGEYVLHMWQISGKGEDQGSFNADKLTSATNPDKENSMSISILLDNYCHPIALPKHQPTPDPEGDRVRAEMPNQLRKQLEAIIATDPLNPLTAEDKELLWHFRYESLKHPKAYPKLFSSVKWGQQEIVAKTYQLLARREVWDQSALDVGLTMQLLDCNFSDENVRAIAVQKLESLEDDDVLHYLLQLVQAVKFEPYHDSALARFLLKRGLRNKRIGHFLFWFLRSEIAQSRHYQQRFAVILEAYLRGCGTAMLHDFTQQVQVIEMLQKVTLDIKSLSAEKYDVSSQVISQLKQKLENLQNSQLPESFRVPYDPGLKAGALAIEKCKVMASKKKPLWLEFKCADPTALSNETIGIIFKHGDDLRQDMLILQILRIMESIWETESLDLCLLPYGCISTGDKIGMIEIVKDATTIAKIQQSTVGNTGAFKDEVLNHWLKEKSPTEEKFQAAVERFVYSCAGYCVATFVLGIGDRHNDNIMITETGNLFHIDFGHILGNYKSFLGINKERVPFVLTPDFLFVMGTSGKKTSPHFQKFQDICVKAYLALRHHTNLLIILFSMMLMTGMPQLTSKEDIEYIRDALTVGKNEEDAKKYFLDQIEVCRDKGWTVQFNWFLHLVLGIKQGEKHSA
Cytochrome P450 3A4, sequence (P08684 whole entry): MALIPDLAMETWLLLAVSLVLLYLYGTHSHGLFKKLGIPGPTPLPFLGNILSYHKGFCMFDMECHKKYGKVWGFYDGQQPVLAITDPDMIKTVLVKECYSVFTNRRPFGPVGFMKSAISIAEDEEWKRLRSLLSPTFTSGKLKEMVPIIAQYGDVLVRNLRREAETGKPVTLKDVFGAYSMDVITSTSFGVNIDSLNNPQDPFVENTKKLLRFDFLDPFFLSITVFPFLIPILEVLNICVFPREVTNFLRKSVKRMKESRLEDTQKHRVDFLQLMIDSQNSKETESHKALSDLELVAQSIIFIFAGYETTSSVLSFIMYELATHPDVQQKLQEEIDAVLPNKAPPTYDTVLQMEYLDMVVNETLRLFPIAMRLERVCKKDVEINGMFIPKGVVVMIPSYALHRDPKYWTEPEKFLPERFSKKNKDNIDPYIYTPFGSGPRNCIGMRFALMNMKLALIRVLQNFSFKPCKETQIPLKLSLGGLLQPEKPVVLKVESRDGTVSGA
Voltage-gated inwardly rectifying potassium channel KCNH2, sequence (Q12809 whole entry): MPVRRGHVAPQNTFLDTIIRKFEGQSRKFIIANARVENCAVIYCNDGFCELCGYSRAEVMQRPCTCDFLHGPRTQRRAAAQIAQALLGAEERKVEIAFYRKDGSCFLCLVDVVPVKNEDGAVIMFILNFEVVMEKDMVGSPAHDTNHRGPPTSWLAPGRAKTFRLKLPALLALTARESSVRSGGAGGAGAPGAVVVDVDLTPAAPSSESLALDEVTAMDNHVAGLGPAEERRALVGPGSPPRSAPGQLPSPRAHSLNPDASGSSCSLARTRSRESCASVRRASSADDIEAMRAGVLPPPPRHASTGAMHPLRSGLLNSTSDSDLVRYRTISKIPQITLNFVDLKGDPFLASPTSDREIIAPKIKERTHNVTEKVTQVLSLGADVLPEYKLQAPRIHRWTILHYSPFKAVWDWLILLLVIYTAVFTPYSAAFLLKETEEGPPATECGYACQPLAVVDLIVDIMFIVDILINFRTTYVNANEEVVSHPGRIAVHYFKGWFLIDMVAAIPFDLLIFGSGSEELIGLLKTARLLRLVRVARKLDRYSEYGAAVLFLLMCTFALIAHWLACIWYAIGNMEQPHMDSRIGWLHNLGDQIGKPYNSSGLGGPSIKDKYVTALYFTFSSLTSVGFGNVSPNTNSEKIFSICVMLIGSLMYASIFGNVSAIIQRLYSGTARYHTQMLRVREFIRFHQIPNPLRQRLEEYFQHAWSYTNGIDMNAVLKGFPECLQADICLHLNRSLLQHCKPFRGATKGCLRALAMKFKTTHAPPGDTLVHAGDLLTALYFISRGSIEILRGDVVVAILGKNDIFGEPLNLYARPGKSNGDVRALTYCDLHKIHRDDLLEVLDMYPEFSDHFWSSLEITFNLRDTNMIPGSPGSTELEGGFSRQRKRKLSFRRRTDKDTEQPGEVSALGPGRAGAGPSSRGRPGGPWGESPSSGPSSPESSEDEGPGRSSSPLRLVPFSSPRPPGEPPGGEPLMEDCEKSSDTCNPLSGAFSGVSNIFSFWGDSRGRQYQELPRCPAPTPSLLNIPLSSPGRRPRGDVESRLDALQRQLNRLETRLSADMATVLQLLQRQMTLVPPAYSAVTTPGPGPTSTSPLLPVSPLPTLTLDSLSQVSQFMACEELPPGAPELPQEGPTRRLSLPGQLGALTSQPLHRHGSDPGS

Cc1nc2c(-c3nnc[nH]3)cc(-c3ccnc(C#N)c3)cc2n1-c1ccnc2c(F)ccc(F)c12
IC50 [1]: 6.61 µM
IC50 [2]: 24 µM
CLH at 1 µM [3]: 3.17 mL/min/kg
CLH ([3]; 250 min, 1 µM): 3 mL/min/kg
Papp A→B at 10 µM [4]: 22 ×10⁻⁶ cm/s
Papp B→A at 10 µM [5]: 32 ×10⁻⁶ cm/s
EC50 [6]: 0.012 µM
EC50 [7]: 0.015 µM
EC50 [8]: 0.005 µM
clearance [9]: 32.8 mL/min/kg
half-life [10]: 1.2 h
MRT [11]: 1.3 h
bioavailability [12]: 53%
fraction unbound at 24 h [13]: 0.14
clearance [14]: 5.67 mL/min/kg
Vd [15]: 2.5 L/kg
half-life [16]: 5.5 h
bioavailability [17]: 76%
fraction unbound at 24 h [18]: 0.16
Vd [19]: 1.3 L/kg
MRT [20]: 5.2 h
bioavailability [21]: 35%
fraction unbound at 24 h [22]: 0.19
clearance [23]: 7.83 mL/min/kg
Vd [24]: 2.6 L/kg
half-life [25]: 4.4 h
Activity [26]: Toxic
Activity [27]: Toxic
Activity [28]: Toxic
Activity [29]: Toxic
Activity [30]: Toxic
Activity [31]: Toxic
Activity [32]: Toxic
IC50 [33]: > 25 µM
IC50 [34]: > 25 µM
Activity [35]: Non-Toxic
